Measured values taken from ChEMBL document CHEMBL1138782, “Toward a novel metal-based chemotherapy against tropical diseases. 7. Synthesis and in vitro antimalarial activity of new gold-chloroquine complexes” (J Med Chem, 2004).

Test system: Cell line
Assay: Parasitaemia for Plasmodium falciparum in human erythrocytes after 3 hrs incubation with 100 uM compound
Assay type: functional
Outline: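 Uninfected RBCs preincubated 3 h at 37 °C with 100 µM compound, washed in RPMI medium, then placed 6 h with RBCs carrying 44–48 h schizonts of synchronized K1 culture (plasmagel and sorbitol synchronization); reinvasion read as resulting parasitemia (%).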

## CCN(CC)CCCC(C)Nc1ccnc2cc(Cl)ccc12.O=P(O)(O)O.O=P(O)(O)O (stereo unspecified) [CHLOROQUINE PHOSPHATE]
  Parasitemia: 5.67%
